# Measurements published in publication PMC5362268 (Cell, 2017).
# Where “and” joins values, the source holds several entries; their conditions need not be identical. Identical values can stand only once.
# How the values were obtained:
# [1] = biological target: KRAS^G12D-GppNHp (Homo sapiens, UniProt P01116, G12D); test: Isothermal titration calorimetry; type: binding
# How it was run: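 Test compound in the cell at 200 µM (1.25% DMSO); protein in the syringe at 2.0 mM, DMSO-matched. Run at 25 °C: 19 × 2 µl injections, 180 s apart; reference power 5 µcal/sec.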
# [2] = biological target: RRAS2 (Homo sapiens, UniProt P62070); test: MST with RAS GTPases; type: binding; details: selectivity panel, GppNHp-loaded
# Chain of RRAS2 (P62070 whole entry): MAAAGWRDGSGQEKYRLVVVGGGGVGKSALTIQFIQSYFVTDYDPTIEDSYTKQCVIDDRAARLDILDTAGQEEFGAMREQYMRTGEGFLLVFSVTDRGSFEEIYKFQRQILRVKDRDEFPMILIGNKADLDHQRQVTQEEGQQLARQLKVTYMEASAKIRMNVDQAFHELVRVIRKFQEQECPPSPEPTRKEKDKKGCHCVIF
# [3] = tested on: Kras^lox/lox, Hras^−/−, Nras^−/− RERTn^ert/ert MEFs; test: Viability assay in mouse embryo fibroblasts; type: cell-based; details: Fibroblast, 48 h, read-out: IC50 (lethality)
# How it was run: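 Cells trypsinised and seeded at 1,000/well in 384-well plates unless otherwise specified. After 16 h, 8- or 16-point dilution series (from 10 mM DMSO stocks) transferred at 1:5. At 48 h, Alamar blue added to 10% final; fluorescence read after 6 h (ex 535, em 590 nm). Triplicates; 37 °C, 5% CO2.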
# [4] = tested on: T-ALL cells with mutant NRAS (G13V and G13D); test: Viability of primary T-ALL patient samples; type: cell-based; details: Homo sapiens, 72 h
# How it was run: (§1)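 Primary T-ALL lymphoblasts, 250,000 per well in 24-well plates, in triplicate. Treated with DMSO vehicle or test compound across 1 to 5 μM for 72 h. Viability by flow-based kit with counting beads, gating out GFP+ stromal cells and PI+ dead cells and particles.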
# [5] = tested on: T-ALL cells with wild-type NRAS; test: Viability of primary T-ALL patient samples; type: cell-based, human; details: 5 μM, 72 h, four patient samples
# How it was run: as §1
# [6] = tested on: SW480 (KRAS^G12V); test: Multicellular tumor spheroids; type: cell-based, human; details: low-adherence plates, 72 h
# [7] = tested on: pERK and pAKT in Hras^−/−; Nras^−/−; Kras^flox/flox MEFs; test: Western blots of mouse embryo fibroblasts; type: cell-based; details: treatment for 0.6 h, 1 h or 16 h, EGF stimulated
# How it was run: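 MEFs seeded at 0.25 million/well in DMEM with Glutamax, 10% heat-inactivated FBS and P/S, grown to 80% confluence, then serum-starved 24 h. Serum-free treatment with 5 μM test compound for 35 min or 1 h, or 2 μM for 16 h, then EGF 10 ng/ml for 15 min. Quantified as (phospho/tubulin)/(total/tubulin), normalised to DMSO.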
# [8] = tested on: pERK and pAKT in BJeLR (HRAS^V12) cells; test: Western blots of RAS signaling; type: cell-based, human
# How it was run: (§2)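 Cells seeded 16 h before use in DMEM with 10% or 2% FBS plus P/S. Compound added in serum-free DMEM or DMEM 2% FBS for the indicated times. Lysis in HEPES pH 7.4 buffer with phosphatase and protease inhibitors; SDS-PAGE, PVDF transfer, Li-COR blocking, primary antibodies (1:1000) overnight at 4 °C.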
# [9] = tested on: pERK and pAKT in HT-1080 cells (NRAS^Q61K); test: Western blots of RAS signaling; type: cell-based, human
# How it was run: as §2
# [10] = tested on: CRAF-bound RAS in BJeLR cells; test: Cell-based RAS pulldown; design: species or system human
# How it was run: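 BJeLR cells seeded 16 h before use in DMEM with 10% FBS. Medium then replaced with serum-free medium containing the test compound or a reference inhibitor (from 10 mM DMSO stocks), 24 h. c-RAF bound to RAS proteins was determined by pulldown.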
# [11] = tested on: RALA-GTP in BJeLR cells; test: RALA activation assay; type: cell-based, human
# How it was run: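 BJeLR cells seeded 16 h before use in DMEM with 2% FBS, then given medium with test compound (from 10 mM DMSO stock) for 6 h. Cells washed twice with ice-cold 25 mM Tris, 100 mM NaCl, 1 mM TCEP, 5 mM MgCl2, 0.1% Tween-20 with protease inhibitor. RALA-GTP pulled down on beads, eluted in SDS buffer and blotted.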
# [12] = tested on: PDTALL22 patient T-ALL xenograft; test: Patient-derived xenograft study; type: in vivo, mouse; details: 30 mg/kg IP
# How it was run: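 Retrovirally transduced luciferase-expressing T-ALL cells were expanded in primary recipients, harvested from spleen and injected into secondary recipients. These were randomised into two groups of 5 with equal luciferase load. Dosing: vehicle or 30 mg/kg IP in 5% DMSO in HBSS pH 4 on days 0, 1, 4, 5, 7, 8. Imaging on days 0, 4 and 8; sacrifice on day 8 for spleen weight and human CD45+ cells.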
# [13] = tested on: pAKT (S473), pERK1/2 and cleaved caspase-3 in KP^f/fC pancreatic tumors; test: KP^f/fC mouse pharmacodynamic study; type: in vivo; details: post- vs pre-treatment tumor samples
# [14] = K mouse weights on study; type: in vivo; details: individual mice
# [15] = Solubility of compound 3144; type: physicochemical
compound,measurement,setting,value
"NC1(C(=O)NCCCn2cc(-c3ccc(OC(F)(F)F)cc3)c3cc(CN4CCN(Cc5c(Cl)cccc5Cl)CC4)ccc32)CCNCC1 [compound 3144, 4-amino-N-(3-(5-((4-(2,6-dichlorobenzyl)piperazin-1-yl)methyl)-3-(4-(trifluoromethoxy)phenyl)-1H-indol-1-yl)propyl)piperidine-4-carboxamide]",Kd,[1],17.8 ± 4.5 µM
same,binding by MST,[2],weak binding
same,IC50,[3],3.8 µM
same,viability at 5 µM,[4],20 to 40%
same,effect on viability,[5],no observable effect on viability
same,spheroid size,[6],decreased in size in a dose-dependent manner
same,pERK and pAKT abundance,[7],moderately decreased
same,EGF-induced pAKT and pERK abundance,[8],suppressed to a degree
same,pERK and pAKT abundance,[8],somewhat decreased
same,pERK and pAKT abundance,[9],somewhat decreased
same,EGF-induced pAKT and pERK abundance,[9]; 10 ng/mL EGF 15 min,suppressed to a degree
same,CRAF-bound RAS,[10],decreased
same,RALA-GTP,[11],decreased
same,percent of infiltrative human CD45+ cells in spleen,[12]; day 8,reduction
same,spleen cellularity (hematoxylin and eosin),[12]; day 8,decreased cellularity
same,spleen size,[12]; day 8,decrease in size
same,tumor burden (luciferase imaging),"[12]; days 0, 1, 4, 5, 7, 8, imaged after 4 and 8 days",decrease in tumor burden
same,cleaved caspase-3 in tumor,[13],modest increase
same,pAKT (S473) and pERK1/2 in tumor,[13]; 30 mg/kg IP once daily,decrease
same,K mouse weights,[14]; day 1 on study,19.1 and 14.5 and 22.9 and 26.1 and 18.5
same,K mouse weights,[14]; day 2 on study,18.4 and 14.1 and 21.6 and 24.7 and 17.4
same,K mouse weights,[14]; day 3 on study,18.6 and 14.2 and 20.7 and 23.6 and 17
same,K mouse weights,[14]; day 4 on study,17.5 and 14.2 and 20.1 and 23.27 and 17.7
same,K mouse weights,[14]; day 5 on study,17.5 and 13.63 and 19.8 and 22.7 and 16.5
same,concentration without visible precipitation,"[15]; aqueous buffers (e.g., phosphate buffered saline), room temperature, 1.5% DMSO",≥ 250 µM
same,solubility,"[15]; aqueous solutions, aqueous buffer, kinetic from dmso stock",5 µM
